# High-throughput results: PubChem BioAssay, several laboratories
# Rows were chosen to be rich in hits. Some 1.5% of all compounds tested hit in one or more screens of this group.
# DAGLB inhibitor – blocks human DAGLB lipase activity; Q8NCG7; HEK293T DAGLB membrane lysate, EnzChek fluorogenic substrate; inhibition, % at 5.17 µM; 340,000 tested, 0.059% active; AID 504411; in the data active = inhibition above about 34%;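 also: 0% = enzyme with vehicle and 100% = wells lacking enzyme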
# CTSL1 counter – cathepsin L1 inhibition, PFM18AAP counter-screen. recombinant F. hepatica cathepsin L1, Z-Leu-Arg-MCA fluorescence. inhibition, % at 5.96 µM. 300,000 tested, 0.49% active;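 active = inhibition above the mean of all tested compounds plus 3 SD, set per screening campaign, cut at about 17% in these data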;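 also: 0% = plate median of test compound wells and 100% = 1 µM Z-Phe-Ala-diazomethylketone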
# CendR NRP1 mod – modulators of CendR peptide binding to human neuropilin-1. O14786. inhibition, % at 25 µM. FAM-RPARPAR peptide binding to NRP-1, fluorescence polarization. 360,000 tested, 0.85% active;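 active = inhibition or corrected inhibition above about 18%, plus a signal ratio from 0.5 to 1.5, limit read from the data, passing the limit was not always enough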
# Target sequence (O14786 whole entry, looked up): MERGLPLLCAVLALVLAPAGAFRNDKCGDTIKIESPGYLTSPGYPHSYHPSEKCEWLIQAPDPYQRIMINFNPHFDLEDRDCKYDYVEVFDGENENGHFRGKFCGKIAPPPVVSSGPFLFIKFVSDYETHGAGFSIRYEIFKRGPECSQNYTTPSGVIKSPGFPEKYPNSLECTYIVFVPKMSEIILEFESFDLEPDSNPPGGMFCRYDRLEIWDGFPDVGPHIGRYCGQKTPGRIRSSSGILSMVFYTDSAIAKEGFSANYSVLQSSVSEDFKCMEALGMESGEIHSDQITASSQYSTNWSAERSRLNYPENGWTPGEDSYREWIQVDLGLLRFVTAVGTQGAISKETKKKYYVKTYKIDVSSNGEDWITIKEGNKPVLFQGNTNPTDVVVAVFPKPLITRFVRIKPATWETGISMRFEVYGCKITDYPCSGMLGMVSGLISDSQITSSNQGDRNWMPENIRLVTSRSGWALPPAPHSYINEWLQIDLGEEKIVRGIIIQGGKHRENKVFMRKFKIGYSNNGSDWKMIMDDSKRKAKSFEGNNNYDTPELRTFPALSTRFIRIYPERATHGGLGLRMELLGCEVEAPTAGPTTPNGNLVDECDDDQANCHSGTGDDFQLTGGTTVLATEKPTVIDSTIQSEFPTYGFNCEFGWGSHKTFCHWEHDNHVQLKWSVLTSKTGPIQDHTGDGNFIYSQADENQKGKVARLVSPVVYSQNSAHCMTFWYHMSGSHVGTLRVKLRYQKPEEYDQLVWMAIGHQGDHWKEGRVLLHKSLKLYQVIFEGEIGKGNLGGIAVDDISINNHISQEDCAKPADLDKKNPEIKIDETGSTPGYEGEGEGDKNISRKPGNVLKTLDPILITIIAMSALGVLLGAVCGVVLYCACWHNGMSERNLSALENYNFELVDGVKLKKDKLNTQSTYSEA
# MT1-MMP act inh – MT1-MMP (human) activation inhibition; AID 651647; GFP/RFP ratio change, % at 20 µM; HT1080 RFP-PRO-GFP cells, GFP/RFP ratio fluorescence, overnight; percent of plate control window, DMSO zero; P50281; 360,000 tested, 0.061% active;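 active = GFP/RFP ratio change of at least 30% with cell ATP level not reduced by more than half and red fluorescence within 50% of control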
#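 Assay system: HT1080 cells carrying an RFP-PRO-GFP reporter | Dosing: Single dose of 20 µM compound, 1% DMSO final | Incubation: Cells overnight before dosing, compound overnight, 37 °C, 5% CO2 | Evaluation: GFP/RFP fluorescence ratio | Control set: DMSO and RFP-L50D-GFP cell wells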
# UCH37 inh – human UCH37 deubiquitinating enzyme inhibition; Q9Y5K5; purified proteasome/UCH37, Ub-AMC cleavage fluorescence; inhibition, % (test concentration not listed); 330,000 tested, 0.33% active;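 active = mean inhibition over replicate wells above about 20%, limit read from the data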;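 also: 0% = compound-free wells with enzyme and 100% = wells lacking proteasome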
#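 Test system – human UCH37 enzyme supplied as purified proteasome complex · Incubation – 30 min preincubation with enzyme, 25 min cleavage at room temperature · Detection – AMC fluorescence from Ub-AMC cleavage, excitation 355 nm, emission 460 nm · Benchmarks – no-proteasome wells (full inhibition) and compound-free wells (no inhibition)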
# Starred values were filed as active, the others as inactive; i = inactive; · = no result given; ! = repeats disagree.
SMILES,DAGLB inhibitor,CTSL1 counter,CendR NRP1 mod,MT1-MMP act inh,UCH37 inh
COc1cc(OC)c(/C=C2\C(=O)Nc3ccccc32)c(OC)c1,·,38.3*,·,·,3.9
Oc1cc(NCCN2CCOCC2)cc2cccnc12,-3.4,·,29.3*,-3.7,7.0
NC(=S)N/N=C1\CCOc2ccc(F)cc21,-0.2,17.8*,-4.1,-0.4,·
Cc1ccc(-c2cc(C(=O)NN=C/C=C/c3ccccc3)n[nH]2)s1,·,·,·,·,2.9
Cc1ccccc1OCC(=O)NNC(=O)CCc1ccccc1,-1.0,-19.0,14.4,-1.1,5.0
O=C(CCSc1nnc2ccccn12)Nc1ccc2c(c1)OCO2,2.3,-2.2,22.6*,-1.2,-5.6
CC(=O)n1c2ccccc2c2nc3ccccc3nc21,-1.0,-1.0,-4.5,0.2,-25.5
CCN(CC)CCN1CCN(c2cnc(C)cn2)CC1,·,·,22.9*,0.2,·
Cc1onc(-c2ccccc2)c1C(=O)N1CCCC1,-3.0,-2.1,20.8*,-0.7,1.5
O=C1c2cc(Cl)ccc2OC2(CCNCC2)C12CC(c1ccccc1)=NO2 (stereo not drawn),0.2,3.9,-1.8,-1.0,2.2
CC(C)(C)OC(=O)[C@H](CCCCN)NC(=O)c1nc[nH]c1C(=O)N[C@@H](CCCCN)C(=O)OC(C)(C)C,-0.3,·,21.3*,1.3,4.5
NC(=O)C1CCN(S(=O)(=O)c2ccccc2[N+](=O)[O-])CC1,-0.4,1.4,-2.2,1.7,3.7
CN1CCN(C(=S)NC(=O)c2ccc(Cl)cc2)CC1,3.3,·,2.5,-9.2,2.2
CCOC(=O)NC(=O)/C(C#N)=C\Nc1ccc(Cl)cc1Cl,-0.9,-0.9,-4.2,0.3,2.1
CCOc1ccccc1NC(=O)C(Sc1ccccc1)c1ccccc1 (stereo not drawn),-12.3,3.7,26.6*,-13.9,4.7
COc1ccc2c(c1)c(C(=O)NN=Cc1ccc(O)c(O)c1)c(C)n2C,·,·,·,·,5.6
N#Cc1ccccc1Sc1ccccc1C(=O)Nc1ccc(Br)cc1,-4.6,-2.0,-0.9,3.3,4.8
O=C(NN=Cc1ccccc1F)c1ccc(-c2ccccc2)cc1,·,·,·,·,4.9
CC(=O)NC1C(=O)N(CCc2ccccc2)c2ccc(Br)cc21 (stereo not drawn),-4.7,·,34.8*,5.8,·
CC1Cn2c(nnc2-c2cc3ccccc3cc2O)S1 (stereo not drawn),0.2,0.4,25.7*,7.2,-40.4
Cc1cccc2cc(C=NNC(=O)CN3CCOCC3)c(Cl)nc12,·,·,·,·,-4.0
CN(Cc1ccccc1)C(=O)c1[nH]cnc1C(=O)N[C@@H](Cc1ccccc1)C(=O)OC(C)(C)C,0.2,-4.2,-1.2,5.8,35.3*
CCOC(=O)c1oc2ccccc2c1NC(=O)CCl,-4.7,32.8*,-5.9,0.4,-5.4
COc1cc(Br)cc(C=NN(CCO)C2=NS(=O)(=O)c3ccccc32)c1OC,·,·,·,·,-0.8
CCc1nc(Nc2cc(OC)ccc2OC)c2oc3ccccc3c2n1,-14.0,2.3,25.4*,-0.2,i
SMILES,DAGLB inhibitor,CTSL1 counter,CendR NRP1 mod,MT1-MMP act inh,UCH37 inh
COC(=O)c1c(NC(=O)CCl)sc(C(=O)N2CCOCC2)c1C,-3.5,34.7*,1.8,2.6,1.7
CCCCOC(=O)c1ccc(NS(=O)(=O)c2cc(-c3nnnn3CC)ccc2OC)cc1,2.8,3.6,23.0*,2.7,1.3
CCOC(=O)c1c2c(n(-c3ccc(OC)cc3)c1C)C(=O)C(=O)c1ccccc1-2,15.9,·,34.3*,-17.7,·
CNC(=O)COC(=O)c1ccc([N+](=O)[O-])cc1Cl,0.3,17.6*,7.4,1.5,3.0
Nc1nonc1-n1nnc(C(=O)NN=Cc2c[nH]c3ccccc23)c1-c1ccccc1,·,·,·,·,-25.9
COc1ccc(-c2cc(CNC(C)=O)on2)cc1,1.0,-1.9,-1.6,-0.4,3.8
CCOC(=O)C1CCN(C(=O)C2CCN(C(=O)c3ccc([N+](=O)[O-])cc3)CC2)CC1,-1.4,0.7,23.7*,0.1,3.5
Cc1cc(-c2ccccc2)[nH]c(=O)c1C#N,-0.3,2.6,2.6,2.3,-58.8
COC(=O)CCCC1=CC2=C(c3ccccc3)C(=O)C(C)(OC(=O)C3CCCC3)C(=O)C2=CN1Cc1ccco1 (stereo not drawn),5.8,2.9,29.5*,-16.8,2.9
OCCCn1c(C2CCCN2c2nc(-c3ccc(Cl)cc3)cs2)nc2cc(Cl)c(N3CCCCC3)cc21 (stereo not drawn),-0.4,-2.1,30.4*,1.4,2.7
Cc1ccnc(SCc2cn3c(C)cccc3n2)n1,-1.5,-1.5,20.2*,-1.5,4.2
CCOc1cc(C=NNC(=O)c2ccncc2)ccc1OC(=O)c1ccco1,·,·,·,·,7.5
O=C(/C=C/c1cccnc1)c1ccc(NC(=O)c2cccc(Br)c2)cc1,9.1,3.7,19.0*,0.3,3.4
CC(=O)OCC(=O)[C@@]1(O)CC[C@H]2[C@@H]3C[C@H](C)C4=CC(=O)C=C[C@]4(C)[C@H]3[C@@H](O)C[C@@]21C,2.4,-3.8,2.6,-8.5,4.3
O=C1C(=O)c2cccnc2-c2ncccc21,·,·,26.6*,-14.9,·
COc1ccc(-n2nc3c(N4CCC(C(=O)N5CCCCCC5)CC4)nnc(C)c3c2C)cc1,-1.1,27.8*,-39.6,-5.0,·
O=C(CSc1ccccn1)NN=C/C=C/c1ccccc1,·,·,·,·,5.9
CN1/C(=C\C=C2/SC(=S)NC2=O)C(C)(C)c2ccccc21,-73.2,2.8,132.3,-14.2,8.4
CCOc1ccccc1-c1cc(C(=O)NN=Cc2ccc3c(c2)OCO3)c2ccccc2n1,·,·,·,·,-6.0
O=C(O)CN1C(=O)/C(=C\c2cn(CC(=O)N3CCOCC3)c3ccccc23)SC1=S,-11.0,8.1,-22.0,-128.7,24.4*
COc1ccc(CN2C(=O)c3ccccc3C2=O)cc1C(=O)Nc1ccccc1N1CCOCC1,1.2,1.6,32.3*,-7.4,2.9
COc1ccccc1/C=C\C=NNC(=O)CCn1nnc2ccccc21,·,·,·,·,3.2
CC(=NNC(=O)c1ccc(Br)s1)c1cccnc1,·,·,·,·,1.3
CC(C)N1CCc2c(sc(NC(=O)c3ccc([N+](=O)[O-])o3)c2C(N)=O)C1,2.2,13.4,4.4,-45.7,·
O=C1CCCC(O)=C1N=Nc1ccc2c(c1)OCO2,2.4,5.0,-43.5,5.9,20.2*
SMILES,DAGLB inhibitor,CTSL1 counter,CendR NRP1 mod,MT1-MMP act inh,UCH37 inh
Cc1cc(C(=O)NN=C2CC(=O)c3ccccc32)c(C)n1-c1ccc(F)cc1,·,·,·,·,1.3
CC(C)(C)OC(=O)Nc1ncnc2c1ncn2C1OC(CO)C2OC(C)(C)OC21 (stereo not drawn),-0.9,1.6,-4.3,2.9,1.7
COc1ccc(Cn2c(C3CC3)nc3ccc(NC(C)=O)cc3c2=O)cc1,-1.0,0.9,0.3,-4.2,3.9
Cc1ccccc1OCC(=O)NN=Cc1sc(=O)n(Cc2cccc(C(=O)O)c2)c1Cl,·,·,·,·,7.1
O=c1c2[nH]cnc2n(-c2ccccc2)c(=O)n1Cc1ccccc1,-0.3,-4.9,-8.1,3.1,0.4
NC(=S)N/N=C/c1ccc(Br)o1,-0.3,17.3*,-0.1,-0.3,·
CCCCOc1ccc(S(=O)(=O)N2CCCCC2)cc1,-8.2,1.8,8.1,5.7,-2.0
